ChEMBL document CHEMBL3804807, “Purine analogs as phosphatidylinositol 4-kinase IIIβ inhibitors” (Bioorg Med Chem Lett, 2016)

Legend:
Hepatitis C virus = assay: Antiviral activity against Hepatitis C virus subtype 1b; assay type: functional, organism-based, Hepacivirus hominis; settings: genotype 1b
Homo sapiens [1] = organism: Homo sapiens; assay: Inhibition of PI4K3 beta (unknown origin) assessed as residual activity at 10 uM by ADP-Glo assay relative to control
How it was run: (§1)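 PI4K IIIα and PI4K IIIβ activity read by ADP-Glo assay. Each compound was tested at a single concentration of 10 μM, and residual enzyme activity was expressed relative to control.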

[2] = Cytotoxicity against human HeLa cells; assay type: cell-based
Coxsackievirus B3 = assay: Antiviral activity against Human coxsackievirus B3; assay type: functional, organism-based; settings: Enterovirus B
Homo sapiens [3] = organism: Homo sapiens; assay: Inhibition of PI4K3 alpha (unknown origin) at 10 uM by ADP-Glo assay relative to control; how it was run: as §1
Human rhinovirus sp. = assay: Antiviral activity against Human rhinovirus; assay type: functional, organism-based
[4] = Inhibition of PI4K3 beta (unknown origin) by ADP-Glo assay; parameters: species or system Homo sapiens

EC50 (Hepatitis C virus) [µM]	Activity (Homo sapiens [1]) [%]	EC50 (Coxsackievirus B3) [µM]	inhibition (Homo sapiens [3]) [%]	EC50 (Human rhinovirus sp.) [µM]	IC50 [4] [µM]	SMILES	CC50 [2] [µM]
> 44	62	> 50	< 50			COc1ccc(-n2c(CO)nc3c(NCCN4CCOCC4)nc(C)nc32)cc1OC	> 50
33	31	26	< 50			COc1ccc(-n2nnc3c(NCCN4CCOCC4)nc(C)nc32)cc1OC	> 50
40	25	19	< 50	49	1.44	COc1ccc(-n2c(C)nc3c(NCCN4CCOCC4)nc(N)nc32)cc1OC	> 50
> 44	65	> 50	< 50			COc1ccc(-n2c(C(C)C)nc3c(NCCN4CCOCC4)nc(C)nc32)cc1OC	> 50
> 44	79	> 50	< 50	> 50		COc1ccc(-n2c(C3CCCCC3)nc3c(NCCN4CCOCC4)nc(C)nc32)cc1OC	> 50
22	74	> 50	< 50			COc1ccc(-n2ccc3c(NCCN4CCOCC4)ncnc32)cc1OC	> 50
32	41	> 50	< 50			COc1ccc(-n2nnc3c(NCCN4CCOCC4)ncnc32)cc1OC	> 50
> 44	125	> 50	< 50	> 50		COc1ccc(-n2c(-c3ccc(O)cc3)nc3c(NCCN4CCOCC4)nc(C)nc32)cc1OC	> 50
> 44	99	> 50	< 50	> 50		COc1ccc(-n2c(C(F)(F)F)nc3c(NCCN4CCOCC4)nc(C)nc32)cc1OC	> 50
> 44	75	> 50	< 50	> 50		COc1ccc(-n2c(C3CC=CCC3)nc3c(NCCN4CCOCC4)nc(C)nc32)cc1OC (centres undefined)	> 50
4.4	66	27	< 50	3.4		COc1ccc(-n2c(C)nc3c(NCCN4CCOCC4)nc(-c4ccc(F)cc4)nc32)cc1OC	> 50
15	36	14	< 50	3.3		COc1ccc(-n2c(C)nc3c(NCCN4CCOCC4)nc(-c4cccnc4)nc32)cc1OC	> 50
6	15	> 50	< 50	16	2.99	COc1nc(NCCN2CCOCC2)c2nc(C)n(-c3ccc(OC)c(OC)c3)c2n1	> 50
> 44	97	> 50	< 50	> 50		COc1ccc(-n2c(-c3ccc(C#N)cc3)nc3c(NCCN4CCOCC4)nc(C)nc32)cc1OC	> 50
> 44	14	8	< 50	40	0.91	COc1ccc(-n2c(C)nc3c(NCCN4CCOCC4)nc(C)nc32)cc1OC	> 50
> 44	138	> 50	< 50	> 50		COc1ccc(-n2c(-c3ccc(C=O)cc3)nc3c(NCCN4CCOCC4)nc(C)nc32)cc1OC	> 50
> 44	86	> 50	< 50	> 50		COc1ccc(-n2c(OC)nc3c(NCCN4CCOCC4)nc(C)nc32)cc1OC	> 50
6	58	5	< 50	8		COc1ccc(-n2c(C)nc3c(NCCN4CCOCC4)nc(C#Cc4ccccc4)nc32)cc1OC	48
> 44	94	> 50	< 50	> 50		COc1ccc(-n2c(-c3ccsc3)nc3c(NCCN4CCOCC4)nc(C)nc32)cc1OC	> 50

EC50 (Hepatitis C virus) [µM]	Activity (Homo sapiens [1]) [%]	EC50 (Coxsackievirus B3) [µM]	inhibition (Homo sapiens [3]) [%]	EC50 (Human rhinovirus sp.) [µM]	IC50 [4] [µM]	SMILES	CC50 [2] [µM]
1.3	18	1.8	< 50	3	2.37	COc1ccc(-n2c(C)nc3c(NCCN4CCOCC4)nc(-c4ccc(O)cc4)nc32)cc1OC	> 50
13	18	> 50	< 50	26	1.91	C#Cc1nc(NCCN2CCOCC2)c2nc(C)n(-c3ccc(OC)c(OC)c3)c2n1	> 50
5	67	> 50	< 50	9		COc1ccc(-n2c(C)nc3c(NCCN4CCOCC4)nc(-c4cccc(Cl)c4)nc32)cc1OC	> 50
14	24	> 50	< 50	31	2.07	COc1ccc(-n2c(C)nc3c(NCCN4CCOCC4)nc(C#N)nc32)cc1OC	> 50
3.8	16	1.1	< 50	3.3	1.09	COc1ccc(-n2c(C)nc3c(NCCN4CCOCC4)nc(-c4cccc(C(=O)N(C)C)c4)nc32)cc1OC	> 50
23	46		< 50	> 50		COc1ccc(-n2c(C)nc3c(NCCN4CCOCC4)nc(-c4ccsc4)nc32)cc1OC	> 50
> 44	78	> 50	< 50	> 50		COc1ccc(-n2c(-c3ccc(F)cc3)nc3c(NCCN4CCOCC4)nc(C)nc32)cc1OC	> 50
20	38	40	< 50	> 50		COc1ccc(-n2c(I)nc3c(NCCN4CCOCC4)nc(C)nc32)cc1OC	> 50
3.9	97	9.9	< 50	3		COc1ccc(-n2c(C)nc3c(NCCN4CCOCC4)nc(-c4ccc(C#N)cc4)nc32)cc1OC	> 50
> 44	112		< 50	9.6		COc1ccc(-n2c(-c3ccc(OCc4ccccc4)cc3)nc3c(NCCN4CCOCC4)nc(C)nc32)cc1OC	26
6.7	17	11	< 50	25	5.2	COc1ccc(-n2c(Br)nc3c(NCCN4CCOCC4)nc(C)nc32)cc1OC	> 50
30	96	> 50	< 50	> 50		COc1ccc(-n2c(C#Cc3ccccc3)nc3c(NCCN4CCOCC4)nc(C)nc32)cc1OC	> 50
43	126	> 50	< 50	> 50		COc1ccc(Cn2c(C)nc3c(NCCN4CCOCC4)nc(C)nc32)cc1OC	> 50
> 44	103	> 50	< 50	> 50		COc1ccc(-n2c(-c3ccc(CO)cc3)nc3c(NCCN4CCOCC4)nc(C)nc32)cc1OC	> 50
11.5	26	34	< 50			COc1ccc(-n2cnc3c(NCCN4CCOCC4)nc(C)nc32)cc1OC	> 50
5.9	14	1.6	< 50	9.3	2.14	COc1ccc(-n2c(C)nc3c(NCCN4CCOCC4)nc(-c4cccc(NC(C)=O)c4)nc32)cc1OC	> 50
19	13	5	< 50	28	1.61	COc1ccc(-n2c(C)nc3c(NCCN4CCOCC4)ncnc32)cc1OC	> 50
10	33	9	< 50	16		COc1ccc(-n2c(C)nc3c(NCCN4CCOCC4)nc(I)nc32)cc1OC	> 50
